PAFAH1B3 FP inh: blocks human PAF acetylhydrolase 1B catalytic subunit 3; recombinant PAFAH1B3, FP-rhodamine probe, fluorescence polarization; inhibition, % at 3.39 µM; 340,000 tested, 0.28% active;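 active means inhibition above the screen-wide average of all tested compounds plus 3 SD, cut at about 25% in these data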
PAFAH2 inh: PAFAH2 (human) inhibition | AID 492956 | inhibition, % at 3.39 µM | Q99487 | recombinant PAFAH2, FP-rhodamine activity probe, fluorescence polarization | 340,000 tested, 0.99% active;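 active means inhibition above the mean over all tested compounds plus 3 SD, cut at about 30% in these data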;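 further: inhibitors block probe labeling of enzyme so polarization drops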
RBBP9 inhibitor: blocks human serine hydrolase RBBP9; recombinant RBBP9, FP-Rh probe fluorescence polarization; inhibition, % at 7.94 µM; 220,000 tested, 0.2% active;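 active means inhibition above the campaign mean of all tested compounds plus 3 SD, cut at about 14% in these data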
Target sequence (O75884 whole entry, looked up): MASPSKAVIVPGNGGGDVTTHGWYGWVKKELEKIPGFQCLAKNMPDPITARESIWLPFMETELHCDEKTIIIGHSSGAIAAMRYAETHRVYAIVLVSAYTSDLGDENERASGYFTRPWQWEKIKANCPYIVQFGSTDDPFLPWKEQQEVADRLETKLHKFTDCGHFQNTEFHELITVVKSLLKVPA
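system = RBBP9 protein | input = RBBP9 at 2.5 µM in dispensed solution, before mixing | measured by = fluorescence polarization (mP), excitation 525 nm, emission 598 nm | incubation = enzyme-compound preincubation 30 min, then probe labeling 45 min, 25 °C | buffer or medium = Tris-NaCl-Pluronic buffer, pH 8.0 | compound = single dose 7.94 µM | also added = FP-Rh probe, 375 nM dispensing solution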
PAFAH1B2 inh: blocks human PAF acetylhydrolase 1b catalytic subunit 2. AID 492953. recombinant PAFAH1B2, FP-rhodamine activity probe, fluorescence polarization. P68402. 340,000 tested, 1.2% active. inhibition, % at 3.39 µM;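 active means inhibition above the mean of all tested compounds plus 3 SD, cut at about 24% in these data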
pPAFAH inh: inhibitors of human plasma PAF acetylhydrolase (pPAFAH); inhibition, % at 3.39 µM; 330,000 tested, 1.5% active; recombinant pPAFAH, FP-rhodamine probe fluorescence polarization;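 active means inhibition above the mean inhibition across the screen plus 3 SD, cut at about 25% in these data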;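 further: inhibitors block binding of the rhodamine activity-based probe so polarization drops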
Target sequence (Q13093 whole entry, looked up): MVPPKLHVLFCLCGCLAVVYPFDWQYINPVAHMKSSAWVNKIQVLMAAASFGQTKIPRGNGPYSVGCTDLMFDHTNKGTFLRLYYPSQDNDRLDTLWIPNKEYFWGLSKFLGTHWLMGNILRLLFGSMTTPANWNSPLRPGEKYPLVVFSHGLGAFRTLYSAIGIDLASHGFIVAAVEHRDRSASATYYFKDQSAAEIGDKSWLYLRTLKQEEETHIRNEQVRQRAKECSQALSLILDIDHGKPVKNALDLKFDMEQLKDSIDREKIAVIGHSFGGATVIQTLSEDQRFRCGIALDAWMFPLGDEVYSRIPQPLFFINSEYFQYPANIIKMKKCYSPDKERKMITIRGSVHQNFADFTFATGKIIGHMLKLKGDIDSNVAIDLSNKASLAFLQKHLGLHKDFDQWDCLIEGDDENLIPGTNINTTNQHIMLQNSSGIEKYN
PAFAH2 FP conf: confirmation of human PAFAH2 inhibitors; inhibition, % at 3.39 µM; shares compounds with PAFAH2 inh; recombinant PAFAH2, FP-rhodamine activity probe, fluorescence polarization; 2,300 tested, 65% active;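 active means mean inhibition over three repeats above a set limit taken from the earlier primary screen, cut at about 30% in these data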;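 further: inhibitor blocks binding of rhodamine activity probe so polarization falls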
Large screens that a line does not name were inactive (follow-up assays come after a bar, where shown). Rows were chosen to be rich in hits. Some 2.7% of all compounds tested hit in one or more screens of this group.

CC(C)CCN1C(=O)c2ccc(C(=O)Nc3ccc(O)cc3C(=O)O)cc2C1=O	none (no result: RBBP9 inhibitor)
CC(C)c1nnc(NC(=O)CCC(=O)Nc2ccc3cn[nH]c3c2)s1	none
CC(=O)NN1C(=O)/C(=C/c2ccc(Br)o2)SC1=S	none
CCN(C[C@H]1N[C@@](Cc2ccccc2)(C(=O)OC)[C@H]2C(=O)N(C)C(=O)[C@@H]12)S(=O)(=O)c1ccc(-c2ccccc2)cc1	none (no result: RBBP9 inhibitor)
O=C(c1ccncc1)N(c1ccc2oc3c(c2c1)CCCC3)S(=O)(=O)c1ccc(F)cc1	none
Cc1cc(C)n(C(C)CNS(=O)(=O)c2ccc(Cl)cc2)n1 (stereo not given)	none (no result: RBBP9 inhibitor)
Cc1ccc(S(=O)(=O)N2CCCCC2)cc1NC(=O)COC(=O)c1c(F)cccc1F	PAFAH2 inh 38 | PAFAH2 FP conf inactive
CCOc1ccc(NC(=O)COC(=O)C2CC2C)cc1 (stereo not given)	PAFAH2 inh 60 (no result: RBBP9 inhibitor) | PAFAH2 FP conf 47
Cc1ccccc1NC(=O)COC(=O)CCSc1ccccc1	none
O=C(COC(=O)c1cccnc1Cl)NC1CCCCC1	PAFAH2 inh 72 (no result: RBBP9 inhibitor) | PAFAH2 FP conf 49
CCS(=O)(=O)c1ccc(O)c(NC(=O)NC2CCCCC2)c1	PAFAH2 inh 81 | PAFAH2 FP conf 64
CCOc1ccc(C(=O)OCC(=O)Nc2cc(C)on2)cc1OCC	PAFAH2 inh 77 | PAFAH2 FP conf 63
CCN(CC)S(=O)(=O)c1cccc(NC(=O)COC(=O)c2cc(C)oc2C)c1	PAFAH2 inh 39 | PAFAH2 FP conf 39
CSCCC(NC(=O)c1ccc([N+](=O)[O-])cc1Cl)C(=O)OCC(=O)NC1CCCC(C)C1C (stereo not given)	PAFAH2 inh 33 | PAFAH2 FP conf inactive
CCc1ccc(/C=C2\Oc3c(ccc(O)c3CN3CCN(CCO)CC3)C2=O)cc1	PAFAH2 inh 58 | PAFAH2 FP conf 39
CC(C)c1cc(C(=O)NNC(=S)NC2CCCCC2)cs1	none (no result: RBBP9 inhibitor)
Cc1ccc(S(=O)(=O)N(CC(=O)NC2CC2)c2ccc(C)c(Cl)c2)cc1	none (no result: RBBP9 inhibitor)
O=C(O/N=C1\CCS(=O)(=O)c2sccc21)c1ccc(F)cc1	PAFAH2 inh 52 | PAFAH2 FP conf 55
CCC(C)(C)NC(=O)CN(C(=O)CNS(=O)(=O)c1ccc(F)cc1)c1ccc2c(c1)OCCO2	none (no result: RBBP9 inhibitor)
COc1ccc(/C=C/C(=O)OCC(=O)NC(C)CCc2ccccc2)cc1 (stereo not given)	PAFAH2 inh 68 (no result: RBBP9 inhibitor) | PAFAH2 FP conf 55
Cc1cc(C)cc(N2C(=O)CC(Sc3ccccc3C(=O)O)C2=O)c1 (stereo not given)	none
CC(C)CNC(=O)c1cccc(NC(=O)CCc2ccccc2)c1	none
O=C(C1CCN(S(=O)(=O)N2CCC3(CC2)OCCO3)CC1)N1CCC(Cc2ccccc2)CC1	none
CNC(=S)Nc1ccc(C23CC4CC(CC(C4)C2)C3)cc1	none
COc1ccc(CNC(=O)COC(=O)/C=C/c2ccc(Cl)cc2)cc1	none
CC(CNC(=O)COC(=O)c1cccs1)c1ccccc1 (stereo not given)	PAFAH2 inh 75 (no result: RBBP9 inhibitor) | PAFAH2 FP conf 73
CCC1CN(S(=O)(=O)c2ccc3c(c2)NC(=O)CC(=O)N3)c2cc(Cl)ccc2O1 (stereo not given)	PAFAH2 inh 45 (no result: RBBP9 inhibitor) | PAFAH2 FP conf inactive
Cc1ccc(NC2=C(Cl)C(=O)OC2OC(=O)c2ccccc2)c(C)c1 (stereo not given)	none
O=C(COC(=O)/C=C/c1cccc(C(F)(F)F)c1)NC1CCCCCC1	PAFAH2 inh 31 (no result: RBBP9 inhibitor) | PAFAH2 FP conf 43
O=C(Nc1nc(-c2ccccc2)ns1)c1ccncc1	none
O=S(=O)(NCCC1=CCCCC1)c1ccccc1Cl	none (no result: RBBP9 inhibitor)
CC(C)(C)OC(=O)N[C@@H](C(=O)OC(C)(C)C)c1ccccc1	none (no result: RBBP9 inhibitor)
COC(=O)c1noc(C)c1-c1ccnn1C(=O)c1ccc(C)cc1	PAFAH2 inh 54 | PAFAH2 FP conf 33
O=C(COC(=O)/C=C/c1ccccc1[N+](=O)[O-])NC1CC1	PAFAH2 inh 36 | PAFAH2 FP conf inactive
Cc1ccc(S(=O)(=O)N2CCCCC2)cc1NC(=O)COC(=O)c1ccc(O)cc1	PAFAH2 inh 60 | PAFAH2 FP conf 67
COc1cc(OC)c(C(=O)OCC(=O)NC23CC4CC(CC(C4)C2)C3)cc1OC	PAFAH2 inh 97 (no result: RBBP9 inhibitor) | PAFAH2 FP conf 82
CCOc1ncccc1C(=O)OCC(=O)Nc1ccc2c(c1)OCCO2	PAFAH2 inh 55 (no result: RBBP9 inhibitor) | PAFAH2 FP conf 47
COc1ccc(OC)c(C2C(C(=O)Nc3cccnc3)=C(C)NC3=C2C(=O)CCC3)c1 (stereo not given)	none
O=C(COC(=O)CC1CCCC1)Nc1ccc(Cl)cn1	PAFAH2 inh 50 (no result: RBBP9 inhibitor) | PAFAH2 FP conf 38
COc1cccc(-c2nc(-c3ccc4c(c3)-c3ccccc3S4(=O)=O)c(-c3ccccc3)[nH]2)c1OC	none
O=C(COC(=O)c1cccs1)NCc1ccco1	PAFAH2 inh 45 (no result: RBBP9 inhibitor) | PAFAH2 FP conf inactive
COc1cccc(NC(=O)COC(=O)c2ccco2)c1	PAFAH2 inh 68 | PAFAH2 FP conf 63
O=C1NC2(CCCCC2)C(=O)N1Cc1ccc([N+](=O)[O-])cc1	none
O=C(COC(=O)c1cccs1)NCC1CCCCC1	PAFAH2 inh 79 | PAFAH2 FP conf 82
Cc1nc(NC(=O)COC(=O)C2CC2C)c(Cl)cc1Cl (stereo not given)	PAFAH2 inh 34 (no result: RBBP9 inhibitor) | PAFAH2 FP conf inactive
O=C(Cc1ccc(Cl)cc1)N/N=C/c1cccc(O)c1	none (no result: RBBP9 inhibitor)
CCCC1=Nc2cc(C(=O)NCCCN3CCOCC3)ccc2Sc2ccccc21	none (no result: RBBP9 inhibitor)
Cc1sc2ncnc(SCC(=O)Nc3ncccc3O)c2c1C	PAFAH2 inh 66 (no result: RBBP9 inhibitor) | PAFAH2 FP conf 53
CCN(c1ccc(NC(=O)COC(=O)c2cccs2)cc1)C(C)C	PAFAH2 inh 30 | PAFAH2 FP conf inactive
CC(C)C(=O)Nc1ccc(C(=O)Nc2ccc(S(=O)(=O)N3CCOCC3)cc2)cc1	none (no result: RBBP9 inhibitor)
COCCOC(=O)c1c(C)n(C)c2ccc(OC(=O)C3CC3)cc12	PAFAH2 inh 39 | PAFAH2 FP conf inactive
CS(=O)(=O)c1cccc(S(=O)(=O)N2CCCCCC2)c1	PAFAH2 inh 145 (no result: RBBP9 inhibitor) | PAFAH2 FP conf inactive
Cc1ccc(S(=O)(=O)N2CCCCC2)cc1NC(=O)COC(=O)c1ccc(=O)[nH]c1	PAFAH2 inh 56 (no result: RBBP9 inhibitor) | PAFAH2 FP conf 52
CC(C(=O)NC1CCCCC1)N1CCN(C)CC1 (stereo not given)	none
CC1=NN2C(=N)/C(=C\c3cc(C)n(Cc4ccccc4)c3C)C(=O)N=C2S1	none (no result: PAFAH1B3 FP inh, PAFAH2 inh, PAFAH1B2 inh)
CN(C)S(=O)(=O)c1cccc(NC(=O)COC(=O)c2cccn2C)c1	PAFAH2 inh 36 | PAFAH2 FP conf inactive
NS(=O)(=O)c1cccc(NS(=O)(=O)c2ccc(/C=C/C(=O)OCC(=O)c3ccccc3)cc2)c1	PAFAH2 inh 58 | PAFAH2 FP conf 49
Cc1ccc[n+](CC(=O)Nc2ccc(N(C)C)cc2)c1	none (no result: RBBP9 inhibitor)
Cc1ccc(C(=O)N2CCN(c3ncccn3)CC2)cc1	none (no result: RBBP9 inhibitor, pPAFAH inh)
CCn1nnnc1NCc1ccc(OCc2ccc(F)cc2Cl)c(OC)c1	none
Cc1ccccc1NS(=O)(=O)c1cc(C(=O)NCCC2=CCCCC2)ccc1Cl	none
O=C(NC1=NCCS1)C12CC3CC(CC(C3)C1)C2	none
